Test results published in ChEMBL document CHEMBL1144801, “Synthesis of new benzimidazole linked pyrrolo[2,1-c][1,4]benzodiazepine conjugates with efficient DNA-binding affinity and potent cytotoxicity” (Bioorg Med Chem Lett, 2008).
The source made the active and inactive calls. The calls are words filed in the database; no cut-off is given here.

How the values were obtained:
DNA = assay: Binding affinity to calf thymus DNA at 1:5 (compound:DNA) molar ratio in 37degC after 18 hrs by thermal denaturation studies; format: nucleic-acid assay; conditions: Bos taurus
Method in brief: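 Calf thymus DNA with ligand at a 1:5 ligand:DNA molar ratio in aqueous 10 mM sodium phosphate + 1 mM EDTA, pH 7.00. Mixtures were incubated at 37 °C and read at 0 h and 18 h. The read-out was the shift in helix melting temperature (ΔTm) relative to CT-DNA alone.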

Bacilli = assay: Inhibition of Bacillus amyloli BamH1 restriction endonuclease-mediated pBR322 cleavage by RED100-restriction endonuclease digestion assay
Method in brief: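 Plasmid pBR322 exposed to the conjugate, then digested with BamH1 (20 U) for 1 h at 37 °C. Cut and uncut products separated by agarose gel electrophoresis and visualized by ethidium bromide staining under UV. Controls were untreated pBR322 and a complete BamH1 digest.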

HCT-15 = assay: Cytotoxicity against human HCT15 cells; format: functional
HOP-92 = assay: Cytotoxicity against human HOP92 cells; format: functional
MCF7 = assay: Cytotoxicity against human MCF7 cells; format: functional
OVCAR-8 = assay: Cytotoxicity against human OVCAR8 cells; format: functional
K562 = assay: Cytotoxicity against human K562 cells; format: functional
Hs-578T = assay: Cytotoxicity against human HS578T cells; format: functional
NCI/ADR-RES = assay: Cytotoxicity against human NCI/ADR-RES cells; format: functional
SNB-19 = assay: Cytotoxicity against human SNB19 cells; format: functional
MDA-MB-468 = assay: Cytotoxicity against human MDA-MB-468 cells; format: functional
BT-549 = assay: Cytotoxicity against human BT549 cells; format: functional
NCI-H23 = assay: Cytotoxicity against human NCI-H23 cells; format: functional
RPMI-8226 = assay: Cytotoxicity against human RPMI8226 cells; format: functional
LOX IMVI = assay: Cytotoxicity against human LOXIMVI cells; format: functional
SN12C = assay: Cytotoxicity against human SN12C cells; format: functional
NCI-H322M = assay: Cytotoxicity against human NCI-H322M cells; format: functional
UO-31 = assay: Cytotoxicity against human UO31 cells; format: functional
[1] = Cytotoxicity against human OVCAR1 cells; format: functional
SW-620 = assay: Cytotoxicity against human SW620 cells; format: functional
U-251 = assay: Cytotoxicity against human U251 cells; format: functional
UACC-62 = assay: Cytotoxicity against human UACC62 cells; format: functional
786-0 = assay: Cytotoxicity against human 786-0 cells; format: functional
ACHN = assay: Cytotoxicity against human ACHN cells; format: functional
OVCAR-5 = assay: Cytotoxicity against human OVCAR5 cells; format: functional
HT-29 = assay: Cytotoxicity against human HT29 cells; format: functional
SF-539 = assay: Cytotoxicity against human SF539 cells; format: functional
SK-OV-3 = assay: Cytotoxicity against human SKOV3 cells; format: functional
SK-MEL-28 = assay: Cytotoxicity against human SKMEL28 cells; format: functional
MDA-MB-231 = assay: Cytotoxicity against human MDA-MB-231 cells; format: functional
OVCAR-3 = assay: Cytotoxicity against human OVCAR-3 cells; format: functional
RXF 393 = assay: Cytotoxicity against human RXF393 cells; format: functional
M14 = assay: Cytotoxicity against human M14 cells; format: functional
Malme-3M = assay: Cytotoxicity against human MALME3M cells; format: functional
UACC-257 = assay: Cytotoxicity against human UACC257 cells; format: functional
CCRF-CEM = assay: Cytotoxicity against human CCRF-CEM cells; format: functional
COLO 205 = assay: Cytotoxicity against human COLO205 cells; format: functional
TK-10 = assay: Cytotoxicity against human TK10 cells; format: functional
SR = assay: Cytotoxicity against human SR cells; format: functional
HCC 2998 = assay: Cytotoxicity against human HCC2998 cells; format: functional
OVCAR-4 = assay: Cytotoxicity against human OVCAR4 cells; format: functional
EKVX = assay: Cytotoxicity against human EKVX cells; format: functional
A549 = assay: Cytotoxicity against human A549 cells; format: functional
NCI-H460 = assay: Cytotoxicity against human NCI-H460 cells; format: functional
NCI-H522 = assay: Cytotoxicity against human NCI-H522 cells; format: functional
MOLT-4 = assay: Cytotoxicity against human MOLT4 cells; format: functional
SF-268 = assay: Cytotoxicity against human SF268 cells; format: functional
MDA-MB-435 = assay: Cytotoxicity against human MDA-MB-435 cells; format: functional
NCI-H226 = assay: Cytotoxicity against human NCI-H226 cells; format: functional
SK-MEL-5 = assay: Cytotoxicity against human SKMEL5 cells; format: functional
A498 = assay: Cytotoxicity against human A498 cells; format: functional
CAKI-1 = assay: Cytotoxicity against human CAKI1 cells; format: functional
SNB-75 = assay: Cytotoxicity against human SNB75 cells; format: functional
KM12 = assay: Cytotoxicity against human KM12 cells; format: functional
T47D = assay: Cytotoxicity against human T47D cells; format: functional
SK-MEL-2 = assay: Cytotoxicity against human SKMEL2 cells; format: functional
DU-145 = assay: Cytotoxicity against human DU145 cells; format: functional
[2] = Cytotoxicity against human HL60(TB) cells; format: functional, HL-60(TB); conditions: HL-60
HCT-116 = assay: Cytotoxicity against human HCT116 cells; format: functional
HOP-62 = assay: Cytotoxicity against human HOP62 cells; format: functional

COc1cc2c(cc1OCCCn1c(-c3ccco3)nc3ccccc31)N=C[C@@H]1CCCN1C2=O
ΔTm (DNA): 6.1 °C

COc1cc2c(cc1OCCCn1c(-c3ccco3)nc3ccccc31)NC(=O)[C@@H]1CCCN1C2=O
ΔTm (DNA): 0.7 °C

COc1cc2c(cc1O)N=C[C@@H]1CCCN1C2=O
ΔTm (DNA): 0.7 °C

COc1cc2c(cc1OCCCCCn1c(-c3cccs3)nc3ccccc31)NC(=O)[C@@H]1CCCN1C2=O
ΔTm (DNA): 0.8 °C

COc1cc2c(cc1OCCCCn1c(-c3ccco3)nc3ccccc31)N=C[C@@H]1CCCN1C2=O
Activity (Bacilli): inactive | ΔTm (DNA): 0 °C

COc1cc2c(cc1OCCCCn1c(-c3cccs3)nc3ccccc31)N=C[C@@H]1CCCN1C2=O
GI50 (HCT-15): 3.19 µM | GI50 (HOP-92): 1.33 µM | GI50 (MCF7): 0.66 µM | GI50 (OVCAR-8): 2.58 µM | GI50 (K562): 15.5 µM | GI50 (Hs-578T): 1.7 µM | GI50 (NCI/ADR-RES): 3.24 µM | GI50 (SNB-19): 1.53 µM | GI50 (MDA-MB-468): 0.33 µM | GI50 (BT-549): 0.41 µM | GI50 (NCI-H23): 2.05 µM | GI50 (RPMI-8226): 0.31 µM | GI50 (LOX IMVI): 0.78 µM | GI50 (SN12C): 2.5 µM | GI50 (NCI-H322M): 2.7 µM | GI50 (UO-31): 1.23 µM | GI50 [1]: 0.75 µM | GI50 (SW-620): 1.84 µM | GI50 (U-251): 1.77 µM | GI50 (UACC-62): 1.57 µM | GI50 (786-0): 1.71 µM | GI50 (ACHN): 2.81 µM | GI50 (OVCAR-5): 3.27 µM | GI50 (HT-29): 1.97 µM | GI50 (SF-539): 1.72 µM | GI50 (SK-OV-3): 3.32 µM | GI50 (SK-MEL-28): 1.53 µM | GI50 (MDA-MB-231): 1.39 µM | GI50 (OVCAR-3): 1.72 µM | GI50 (RXF 393): 1.34 µM | GI50 (M14): 1.35 µM | GI50 (Malme-3M): 1.74 µM | GI50 (UACC-257): 2.54 µM | GI50 (CCRF-CEM): 0.24 µM | GI50 (COLO 205): 1.07 µM | GI50 (TK-10): 2.09 µM | GI50 (SR): 0.45 µM | GI50 (HCC 2998): 2.08 µM | GI50 (OVCAR-4): 1.61 µM | GI50 (EKVX): 3.36 µM | ΔTm (DNA): 1 °C | GI50 (A549): 3.22 µM | GI50 (NCI-H460): 1.55 µM | GI50 (NCI-H522): 1.04 µM | GI50 (MOLT-4): 3.79 µM | GI50 (SF-268): 1.8 µM | GI50 (MDA-MB-435): 1.39 µM | GI50 (NCI-H226): 2.13 µM | GI50 (SK-MEL-5): 1.09 µM | GI50 (A498): 1.68 µM | GI50 (CAKI-1): 0.94 µM | GI50 (SNB-75): 1.22 µM | GI50 (KM12): 1.92 µM | GI50 (T47D): 0.5 µM | GI50 (SK-MEL-2): 1.47 µM | GI50 (DU-145): 1.32 µM | GI50 [2]: 5.18 µM | GI50 (HCT-116): 1.75 µM

COc1cc2c(cc1OCCCCCn1c(-c3cccs3)nc3ccccc31)N=C[C@@H]1CCCN1C2=O
ΔTm (DNA): 6.1 °C

COc1cc2c(cc1OCCCn1c(-c3cccs3)nc3ccccc31)N=C[C@@H]1CCCN1C2=O
ΔTm (DNA): 5.1 °C

COc1cc2c(cc1OCCCCCn1c(-c3ccco3)nc3ccccc31)N=C[C@@H]1CCCN1C2=O
GI50 (HCT-15): 0.02 µM | GI50 (HOP-92): 0.01 µM | Activity (Bacilli): Active | GI50 (MCF7): < 0.01 µM | GI50 (OVCAR-8): < 0.01 µM | GI50 (K562): < 0.01 µM | GI50 (Hs-578T): < 0.01 µM | GI50 (NCI/ADR-RES): 0.23 µM | GI50 (SNB-19): < 0.01 µM | GI50 (MDA-MB-468): < 0.01 µM | GI50 (BT-549): < 0.01 µM | GI50 (NCI-H23): < 0.01 µM | GI50 (RPMI-8226): < 0.01 µM | GI50 (LOX IMVI): < 0.01 µM | GI50 (SN12C): < 0.01 µM | GI50 (NCI-H322M): 0.03 µM | GI50 (UO-31): 0.1 µM | GI50 [1]: 0.01 µM | GI50 (SW-620): < 0.01 µM | GI50 (U-251): < 0.01 µM | GI50 (UACC-62): < 0.01 µM | GI50 (786-0): < 0.01 µM | GI50 (ACHN): < 0.01 µM | GI50 (OVCAR-5): < 0.01 µM | GI50 (HT-29): < 0.01 µM | GI50 (SF-539): < 0.01 µM | GI50 (SK-OV-3): < 0.01 µM | GI50 (SK-MEL-28): < 0.01 µM | GI50 (MDA-MB-231): 0.01 µM | GI50 (OVCAR-3): < 0.01 µM | GI50 (RXF 393): < 0.01 µM | GI50 (M14): < 0.01 µM | GI50 (Malme-3M): 0.01 µM | GI50 (UACC-257): < 0.01 µM | GI50 (CCRF-CEM): < 0.01 µM | GI50 (COLO 205): < 0.01 µM | GI50 (TK-10): 0.01 µM | GI50 (SR): < 0.01 µM | GI50 (HOP-62): < 0.01 µM | GI50 (OVCAR-4): < 0.01 µM | GI50 (EKVX): < 0.01 µM | ΔTm (DNA): 7 °C | GI50 (A549): < 0.01 µM | GI50 (NCI-H460): < 0.01 µM | GI50 (NCI-H522): < 0.01 µM | GI50 (MOLT-4): < 0.01 µM | GI50 (SF-268): < 0.01 µM | GI50 (MDA-MB-435): < 0.01 µM | GI50 (NCI-H226): < 0.01 µM | GI50 (SK-MEL-5): < 0.01 µM | GI50 (A498): < 0.01 µM | GI50 (CAKI-1): < 0.01 µM | GI50 (SNB-75): < 0.01 µM | GI50 (KM12): < 0.01 µM | GI50 (T47D): < 0.01 µM | GI50 (SK-MEL-2): 0.02 µM | GI50 (DU-145): 0.02 µM | GI50 [2]: < 0.01 µM | GI50 (HCT-116): < 0.01 µM
